An excerpt weighted towards active compounds, which were near 1.8% of everything screened.
STAT3 activator: increases IL-6 driven STAT3 reporter signal; U3A cells, IL-6 STAT3-luciferase reporter, luminescence; 100% = signal with IL-6 EC80 alone; activation (% of control), % at 5.6 µM; actives 0.91% (n = 190,000);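 active = activation above the screen-wide mean of compound activation plus 3 SD, cut at about 130% in these data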
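Material: STAT3-luciferase reporter U3A cells; Probe or stimulus: IL-6 (33 ng/mL); Incubation: compound pre-incubation 1 h before IL-6, then 6 h stimulation at 37 °C; Technique: luminescence from STAT3-driven luciferase reporter; Evaluation: % activation versus median of IL-6-stimulated wells; Controls: IL-6-only high control.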
STAT1 blocker: inhibitors of IFN-gamma induced STAT1 signaling; NIH 3T3 STAT1-luciferase reporter, luminescence; inhibition, % at 5.5 µM; actives 0.35% (n = 200,000);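 active = inhibition above a set limit, the mean inhibition across all tested compounds plus 3 SD, cut at about 34% in these data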
PPC-1+TRAIL kill: kills PPC-1 cancer cells in the presence of TRAIL; cell killing (% activity), % at 4 µM or 5 µM; AID 1443; actives 0.41% (n = 220,000); PPC-1 cells + TRAIL, ATPLite viability luminescence;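 active = cell killing above 50% in the first pass at 4 µM, then a duplicate retest at 5 µM averaging 50% or more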
STAT3 inh: reduces IL-6 driven STAT3 reporter signal; U3A cells, IL-6 STAT3-luciferase reporter, luminescence; host cell line lacks STAT1; inhibition, % at 5.5 µM; actives 0.89% (n = 190,000);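 active = inhibition above the mean inhibition across all screened compounds plus 3 SD, cut at about 44% in these data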
C8 TRAIL sens: sensitizes caspase-8 expressing cells to TRAIL; NB7+C8 cells + TRAIL, ATPlite viability luminescence; inhibition (viability loss, TRAIL sensitization), % at 10 µM; actives 1% (n = 360,000);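 active = compounds causing at least 50% loss of cell viability in the single-dose screen, relative to plate controls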
Numbers stand for hits; – = inactive; · = no result shown.

SMILES | STAT3 activator | STAT1 blocker | PPC-1+TRAIL kill | STAT3 inh | C8 TRAIL sens
CC(C)(C)S(=O)N1Cc2cc(C(=O)NCc3ccc(Oc4ccccc4)cc3)nc(-c3cccc(-c4cc5ccccc5o4)c3)c2[C@@H]1CCO (stereo not given in full) | · | · | · | · | –
Clc1nc2c(-c3ccccc3)nnn2c2ccccc12 | · | · | – | · | –
CC(C)c1nc2cc(C(=O)N3CCNC(=O)C3c3ccc(F)cc3)ccc2o1 (stereo not given) | · | · | · | · | –
O=C(c1ccccc1)C(CN1CCCCC1)c1ccccc1 (stereo not given) | · | · | · | · | –
Nc1nc(N)c(N=Nc2ccccc2)c(=O)[nH]1 | · | · | · | · | 64
C[C@H]1CN([C@@H](C)CO)S(=O)(=O)c2ccc(Br)cc2O[C@@H]1CN(C)C(=O)CCN1CCCCC1 | · | · | · | · | –
Fc1cccc2sc(Nc3nnc(-c4ccccc4)o3)nc12 | – | – | – | – | 52.5
O=C1c2ccccc2-c2n[nH]c3cccc1c23 | · | · | · | · | –
CCOc1ccc(-n2c(C)cc(C(=O)CCl)c2C)cc1 | – | – | – | – | 53
CCCCCCCCOC(=O)c1cc([N+](=O)[O-])c(Sc2ncnc3nc[nH]c23)c([N+](=O)[O-])c1 | · | · | · | · | 67
CC(C)(C)c1csc(NC(=O)Nc2ccccc2)n1 | – | – | – | – | 54.4
C/C(=N\NC(=O)c1cc(-c2cccnc2)nc2ccccc12)c1ccc(O)cc1O | – | – | 51 | – | –
CC(CC(=O)NCCc1ccc(F)cc1)c1ccccc1 (stereo not given) | · | · | · | · | –
CCOc1ccc(NC(=O)c2ccccc2CO)cc1 | – | – | – | – | –
Cc1cc(C)c2c(c1)/C(=C/C(=O)c1ccc(Br)s1)C(=O)N2 | – | – | – | – | 84.2
CN(C(=O)c1cnccn1)c1c(N)n(Cc2ccccc2)c(=O)[nH]c1=O | · | · | · | · | –
O=c1oc(Nc2cccc(F)c2)nc2ccccc12 | – | – | – | – | –
COc1ccc(-c2cnnc(N/N=C/c3ccc(O)c(OC)c3)n2)cc1 | – | – | – | – | 59
Cc1ccc(-c2csc(NC(=O)c3ccc(-c4ccccc4)cc3)n2)o1 | – | – | – | – | 66
CSc1nnc(-c2ccccc2)c(-c2ccccc2)n1 | · | · | – | · | –
COc1cc(/C=N/NC(=O)c2cc(-c3c(C)nn(-c4ccccc4)c3C)n[nH]2)ccc1O | 236 | – | – | – | –
O=C(Nc1ccc(Cl)cc1)c1ccc(CN2CCc3ccccc3C2)cc1 | · | · | · | · | –
COc1cc(C(O)c2nc(-c3cccc(C(F)(F)F)c3)cs2)ccc1F (stereo not given) | · | · | · | · | –
COC(=O)c1ccc(OC)c(Cn2c(=O)n(C)c(=O)c3ccccc32)c1 | · | · | · | · | –
COc1ccc(-c2nnc(Nc3nc4c(OC)cccc4s3)o2)c(OC)c1 | – | – | – | – | –
SMILES | STAT3 activator | STAT1 blocker | PPC-1+TRAIL kill | STAT3 inh | C8 TRAIL sens
CC(C)c1ccc(C(=O)Nc2cccnc2)cc1 | · | · | · | · | 49
CCCCCCOC1(c2ccccc2)OC(=O)c2ccccc21 (stereo not given) | – | – | – | – | –
OCC1OC(n2ccc3c2ncn2ncnc32)C(O)C1O (stereo not given) | · | · | · | · | 81.8
Cc1ccc(N(CC(O)CN2C(=O)NC(C)(C)C2=O)S(=O)(=O)c2ccc([N+](=O)[O-])cc2)cc1 (stereo not given) | · | · | · | · | –
c1ccc(COc2ncnc3c2ncn3CCCNCC(c2ccccc2)c2ccccc2)cc1 | · | · | · | · | 63
CCOc1ccc(OCc2ccc(C(=O)N3CCCC3)o2)cc1 | – | – | – | – | –
COc1cccc(CNc2nc3cc(-c4cnn(Cc5ccccc5)c4)sc3c(=O)n2C)c1 | · | · | · | · | –
COc1ccc(NC(=S)Nc2cccc3cnccc23)cc1 | – | – | 57 | – | –
O=C(Nc1ccc(S(=O)(=O)N2CCCCC2)cc1)c1ccncc1 | – | – | – | – | –
COC(=O)c1ccc(NC(=O)c2ccc3nccnc3c2)cc1 | · | · | · | · | –
CCCCCCc1cc2cc(C(=O)Nc3ccc(OC)cc3)c(=O)oc2cc1O | – | – | – | – | 50.8
O=C(N/N=C/c1cc(Br)ccc1OC(=O)c1ccc(Br)cc1)c1ccncc1 | · | · | · | · | –
COc1ccccc1OCCNC(=O)c1ccc2c(c1)OCCO2 | · | · | · | · | 51.7
CC(C)(C)c1ccc(C(=O)Nc2cccc(S(=O)(=O)NC3=NCCC3)c2)cc1 | · | · | · | · | 86
C=CCOc1cccc(/C=C/c2nc3ccccc3c(=O)[nH]2)c1 | · | · | · | · | 57
Cc1ccc(Cl)cc1NC(=O)CON=C(N)c1ccccc1 | · | · | · | · | –
CCCCOC(=O)c1ccc(Nc2ncnc3nc[nH]c23)cc1 | – | – | – | – | –
O=[N+]([O-])c1cc(S(=O)(=O)N2CCCCCC2)ccc1Cl | – | – | 56.3 | – | –
Cc1ccc(S(=O)(=O)N(CC(=O)N(C(C)C)C(C)C)C(=O)N2CCN(C)CC2)cc1 | · | · | · | · | –
Cc1cc2nc(-c3ccc[nH]c3=O)[nH]c2cc1C | · | · | · | · | 90
Cc1ccc(S(=O)(=O)N2CCN(C(=O)c3sccc3-c3ccccc3)CC2)cc1 | · | · | · | · | –
CCC(C(=O)O/N=C(\N)c1ccc(C)cc1)c1ccccc1 (stereo not given) | – | – | – | – | 72
NC1=NC[C@H](CC2CCCCC2)N1CCc1cc(C(F)(F)F)cc(C(F)(F)F)c1 | · | · | – | · | 60
Cc1nc(NC(=O)CC(C)C)sc1-c1csc(Nc2ccc(Cl)cc2Cl)n1 | – | – | – | – | –
O=C(NC1CCCCCC1)c1ccco1 | · | · | · | · | –
SMILES | STAT3 activator | STAT1 blocker | PPC-1+TRAIL kill | STAT3 inh | C8 TRAIL sens
Cn1cc(/C=N/n2cnc3scc(-c4ccc(Cl)cc4)c3c2=O)c2ccccc21 | 134.8 | – | – | – | –
COc1ccc(-c2cc(C(=O)N3CCN(c4ncccn4)CC3)c3ccccc3n2)cc1 | · | · | · | · | 64
O=C(NCCOc1ccccc1)c1cc([N+](=O)[O-])ccc1N1CCOCC1 | · | · | · | · | –
Cc1nc(NCC2CCCO2)nc2c1C(=O)CC(C)C2 (stereo not given) | – | – | – | – | 52
OCCn1ccc(-c2ccccc2OCc2ccc(F)cc2)n1 | · | · | · | · | –
CCc1ccc(-c2cc(C(=O)NCc3ccccn3)c3ccccc3n2)cc1 | – | – | – | – | 60
CCc1n[n+](CC(=O)c2ccccc2)c(N)s1 | – | 59.0 | 64.9 | 64.7 | 58.9
COc1cc(/C=C/c2nc3ccccc3s2)cc(OC)c1O | – | – | – | – | –
COC(=O)[C@]12CCCCC=C1N(CCc1ccc(OC)c(OC)c1)C(=O)[C@H](CC(=O)N1CCOCC1)C2 | · | · | · | · | –
Cc1c(C(=O)NNC(=O)c2csc(N3CCOCC3)n2)oc2ccc(Br)cc12 | · | · | · | · | –
O=C(Nc1ccc(F)c(Cl)c1)c1cc(C2CCCN(S(=O)(=O)c3cccc4cccnc34)C2)on1 (stereo not given) | · | · | · | · | –
O=C1Cc2c(-c3ccccc3)cc(-c3cccc(Cl)c3)nc2-c2ccccc2N1 | · | · | · | · | 64
Cc1ccnc(NC(=S)NC(=O)c2ccco2)c1 | – | – | – | – | 53
CCC(=O)Nc1cccc(-c2ccc(N3CCC(C)CC3)nn2)c1 | · | · | · | · | 94
COc1ccccc1NC(=O)c1ccc(COc2ccc3c(c2)CCC3)cc1 | – | – | – | – | –
Cc1ccccc1NS(=O)(=O)c1nnc(NC(=O)CC(C)C)s1 | · | · | · | · | –
COc1ccc(C(=O)/C=C2\C(=O)Nc3ccc(Br)cc32)cc1 | · | · | · | · | 59
O=C(NC1CCCCC1)c1n[nH]c2c1CCCCC2 | · | · | · | · | 77.6
